Reference: ChEMBL document CHEMBL3098007, “Synthesis of 3-heteryl substituted pyrrolidine-2,5-diones via catalytic Michael reaction and evaluation of their inhibitory activity against InhA and Mycobacterium tuberculosis” (Eur J Med Chem, 2014)
In brackets after ≈: the same amount, converted by molar mass.

Columns and labels:
[1] = Cytotoxicity against human GM637 cells after 4 days by WST-1 assay; type: cell-based; settings: GM637, 96 h
Outline: (§1)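 Cells cultured in DMEM with 10% fetal calf serum. Seeded at 3000 cells/well, treated 24 h later with 9 concentrations from 100 nM to 100 µM, 8 replicates each. Viability read by WST-1 after 4 days of treatment. IC50 derived by curve fitting.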

[2] = test system: Mycobacterium tuberculosis; assay: Antimicrobial activity against Mycobacterium tuberculosis H37Rv after 21 days by micro-broth dilution method; type: functional; settings: 504 h
[3] = test system: HCT-116; assay: Cytotoxicity against human HCT116 cells after 4 days by WST-1 assay; type: cell-based; settings: HCT-116, 96 h; outline: as §1

SMILES | IC50 [1] | MIC [2] | IC50 [3]
O=C1CC(N2CCN(C3c4ccccc4-c4ccccc43)CC2)C(=O)N1c1ccccc1 (stereo not drawn) | > 100 µM | 94.4 µM (≈ 40 µg/mL) | > 100 µM
Oc1cc(Cl)ccc1Oc1ccc(Cl)cc1Cl [TRICLOSAN] | – | 34.5 µM (≈ 9.99 µg/mL) | –
O=C1CC(N2CCc3ccccc3C2)C(=O)N1Cc1ccccc1 (stereo not drawn) | > 100 µM | 31.2 µM (≈ 10 µg/mL) | > 100 µM
O=C1CC(N2CCc3ccccc3C2)C(=O)N1c1ccccc1 (stereo not drawn) | > 100 µM | 8.2 µM (≈ 2.51 µg/mL) | > 100 µM
O=C1CC(Sc2nc[nH]n2)C(=O)N1c1ccccc1 (stereo not drawn) | 15 µM | 18.2 µM (≈ 4.99 µg/mL) | 17 µM
COc1ccc(N2C(=O)CC(Sc3nnc[nH]3)C2=O)cc1 (stereo not drawn) | – | 16.4 µM (≈ 4.99 µg/mL) | –
O=C1CC(n2ccnc2)C(=O)N1c1ccccc1 (stereo not drawn) | > 100 µM | 82.9 µM (≈ 20 µg/mL) | > 100 µM
O=C1CC(c2c(-c3ccccc3)cc3ccccn23)C(=O)N1Cc1ccccc1 (stereo not drawn) | – | 52.6 µM (≈ 20 µg/mL) | –
COc1ccc(N2C(=O)CC(n3ccnc3)C2=O)cc1 (stereo not drawn) | – | 55.3 µM (≈ 15 µg/mL) | –
NNC(=O)c1ccncc1 [ISONIAZID] | – | 0.4 µM (≈ 0.0549 µg/mL) | –
O=C1CC(c2c3c([N+](=O)[O-])cc([N+](=O)[O-])cc3c3ccccn23)C(=O)N1c1ccccc1 (stereo not drawn) | > 100 µM | 46.5 µM (≈ 20 µg/mL) | > 100 µM
O=C1CC(N2CCN(C3c4ccccc4-c4ccccc43)CC2)C(=O)N1Cc1ccccc1 (stereo not drawn) | – | 91.4 µM (≈ 40 µg/mL) | –
O=C(c1ccc2[nH]ccc2c1)N1CCN(C2c3ccccc3-c3ccccc32)CC1 | – | > 318 µM | –
O=C1CC(c2c(-c3ccccc3)cc3ccccn23)C(=O)N1c1ccccc1 (stereo not drawn) | > 100 µM | 109 µM (≈ 40 µg/mL) | > 100 µM
